From ChEMBL document CHEMBL1140243, “Synthesis and SAR of 2,3-diarylpyrrole inhibitors of parasite cGMP-dependent protein kinase as novel anticoccidial agents” (Bioorg Med Chem Lett, 2005)

How the values were obtained:
Eimeria acervulina = assay: Anticoccidial activity (percent reduction in oocyst production) against Eimeria acervulina in white leghorn chickens at 100 ppm; assay type: functional; set-up: scale not given: the % may be the effect or the level left
In short: (§1)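 White Leghorn chicks were acclimated, then at 3 days old sorted by weight and randomized to medicated or control diets. There were one or two replicates of two birds per treatment. After 24 h of premedication, one bird per replicate got E. acervulina and the other E. tenella, both drug-sensitive laboratory strains. Inocula were sporulated oocysts in tap water, 0.25 mL per bird, giving low-to-moderate infection.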

[1] = target: cGMP-dependent protein kinase (Eimeria tenella, UniProt Q8MMZ8); assay: In vitro inhibition of Eimeria tenella cGMP-dependent protein kinase
Eimeria tenella = assay: Anticoccidial activity (percent reduction in oocyst production) against Eimeria tenella in white leghorn chickens at 100 ppm; assay type: functional; set-up: scale not given: the % may be the effect or the level left; in short: as §1
Gallus gallus [2] = species: Gallus gallus; assay: Anticoccidial activity (percent reduction in oocyst production) against Eimeria praecox in chickens at 25 ppm; Range = 50-79 %; assay type: functional; set-up: scale not given: the % may be the effect or the level left
Gallus gallus [3] = species: Gallus gallus; assay: Anticoccidial activity (percent reduction in oocyst production) against Eimeria mitis in chickens at 25 ppm; Range = 50-79 %; assay type: functional; set-up: scale not given: the % may be the effect or the level left
Gallus gallus [4] = species: Gallus gallus; assay: Anticoccidial activity (percent reduction in oocyst production) against Eimeria maxima in chickens at 25 ppm; Range = 50-79 %; assay type: functional; set-up: scale not given: the % may be the effect or the level left
Gallus gallus [5] = species: Gallus gallus; assay: Anticoccidial activity (percent reduction in oocyst production) against Eimeria mivati in chickens at 25 ppm; Range = 50-79 %; assay type: functional; set-up: scale not given: the % may be the effect or the level left
Gallus gallus [6] = species: Gallus gallus; assay: Anticoccidial activity (percent reduction in oocyst production) against Eimeria necatrix in chickens at 25 ppm; Range = 50-79 %; assay type: functional; set-up: scale not given: the % may be the effect or the level left
Gallus gallus [7] = species: Gallus gallus; assay: Anticoccidial activity (percent reduction in oocyst production) against Eimeria acervulina in chickens at 25 ppm; Range = 50-79 %; assay type: functional; set-up: scale not given: the % may be the effect or the level left; in short: as §1
Gallus gallus [8] = species: Gallus gallus; assay: Anticoccidial activity (percent reduction in oocyst production) against Eimeria maxima in chickens at 50 ppm; assay type: functional; set-up: scale not given: the % may be the effect or the level left
Gallus gallus [9] = species: Gallus gallus; assay: Anticoccidial activity (percent reduction in oocyst production) against Eimeria maxima in chickens at 75 ppm; assay type: functional; set-up: scale not given: the % may be the effect or the level left
Gallus gallus [10] = species: Gallus gallus; assay: Anticoccidial activity (percent reduction in oocyst production) against Eimeria mitis in chickens at 125 ppm; assay type: functional; set-up: scale not given: the % may be the effect or the level left
Gallus gallus [11] = species: Gallus gallus; assay: Anticoccidial activity (percent reduction in oocyst production) against Eimeria mivati in chickens at 50 ppm; assay type: functional; set-up: scale not given: the % may be the effect or the level left
Gallus gallus [12] = species: Gallus gallus; assay: Anticoccidial activity (percent reduction in oocyst production) against Eimeria mivati in chickens at 75 ppm; assay type: functional; set-up: scale not given: the % may be the effect or the level left
Gallus gallus [13] = species: Gallus gallus; assay: Anticoccidial activity (percent reduction in oocyst production) against Eimeria maxima in chickens at 125 ppm; assay type: functional; set-up: scale not given: the % may be the effect or the level left
Gallus gallus [14] = species: Gallus gallus; assay: Anticoccidial activity (percent reduction in oocyst production) against Eimeria mivati in chickens at 125 ppm; assay type: functional; set-up: scale not given: the % may be the effect or the level left
Gallus gallus [15] = species: Gallus gallus; assay: Anticoccidial activity (percent reduction in oocyst production) against Eimeria praecox in chickens at 50 ppm; assay type: functional; set-up: scale not given: the % may be the effect or the level left
Gallus gallus [16] = species: Gallus gallus; assay: Anticoccidial activity (percent reduction in oocyst production) against Eimeria praecox in chickens at 75 ppm; assay type: functional; set-up: scale not given: the % may be the effect or the level left
Gallus gallus [17] = species: Gallus gallus; assay: Anticoccidial activity (percent reduction in oocyst production) against Eimeria tenella in chickens at 50 ppm; assay type: functional; set-up: scale not given: the % may be the effect or the level left; in short: as §1
Gallus gallus [18] = species: Gallus gallus; assay: Anticoccidial activity (percent reduction in oocyst production) against Eimeria tenella in chickens at 75 ppm; assay type: functional; set-up: scale not given: the % may be the effect or the level left; in short: as §1
Gallus gallus [19] = species: Gallus gallus; assay: Anticoccidial activity (percent reduction in oocyst production) against Eimeria brunetti in chickens at 50 ppm; assay type: functional; set-up: scale not given: the % may be the effect or the level left
Gallus gallus [20] = species: Gallus gallus; assay: Anticoccidial activity (percent reduction in oocyst production) against Eimeria brunetti in chickens at 75 ppm; assay type: functional; set-up: scale not given: the % may be the effect or the level left
Gallus gallus [21] = species: Gallus gallus; assay: Anticoccidial activity (percent reduction in oocyst production) against Eimeria necatrix in chickens at 50 ppm; assay type: functional; set-up: scale not given: the % may be the effect or the level left
Gallus gallus [22] = species: Gallus gallus; assay: Anticoccidial activity (percent reduction in oocyst production) against Eimeria necatrix in chickens at 75 ppm; assay type: functional; set-up: scale not given: the % may be the effect or the level left
Gallus gallus [23] = species: Gallus gallus; assay: Anticoccidial activity (percent reduction in oocyst production) against Eimeria praecox in chickens at 125 ppm; assay type: functional; set-up: scale not given: the % may be the effect or the level left
Gallus gallus [24] = species: Gallus gallus; assay: Anticoccidial activity (percent reduction in oocyst production) against Eimeria tenella in chickens at 125 ppm; assay type: functional; set-up: scale not given: the % may be the effect or the level left; in short: as §1
Gallus gallus [25] = species: Gallus gallus; assay: Anticoccidial activity (percent reduction in oocyst production) against Eimeria brunetti in chickens at 125 ppm; assay type: functional; set-up: scale not given: the % may be the effect or the level left
Gallus gallus [26] = species: Gallus gallus; assay: Anticoccidial activity (percent reduction in oocyst production) against Eimeria necatrix in chickens at 125 ppm; assay type: functional; set-up: scale not given: the % may be the effect or the level left
Gallus gallus [27] = species: Gallus gallus; assay: Anticoccidial activity (percent reduction in oocyst production) against Eimeria mitis in chickens at 50 ppm; assay type: functional; set-up: scale not given: the % may be the effect or the level left
Gallus gallus [28] = species: Gallus gallus; assay: Anticoccidial activity (percent reduction in oocyst production) against Eimeria mitis in chickens at 75 ppm; assay type: functional; set-up: scale not given: the % may be the effect or the level left
Gallus gallus [29] = species: Gallus gallus; assay: Anticoccidial activity (percent reduction in oocyst production) against Eimeria acervulina in chickens at 50 ppm; assay type: functional; set-up: scale not given: the % may be the effect or the level left; in short: as §1
Gallus gallus [30] = species: Gallus gallus; assay: Anticoccidial activity (percent reduction in oocyst production) against Eimeria acervulina in chickens at 75 ppm; assay type: functional; set-up: scale not given: the % may be the effect or the level left; in short: as §1
Gallus gallus [31] = species: Gallus gallus; assay: Anticoccidial activity (percent reduction in oocyst production) against Eimeria acervulina in chickens at 125 ppm; assay type: functional; set-up: scale not given: the % may be the effect or the level left; in short: as §1
Gallus gallus [32] = assay: Oral bioavailability in the chicken; assay type: functional, organism-based
Gallus gallus [33] = species: Gallus gallus; assay: Anticoccidial activity (percent reduction in oocyst production) against Eimeria tenella in chickens at 25 ppm; Range = 50-79 %; assay type: functional; set-up: scale not given: the % may be the effect or the level left; in short: as §1
Gallus gallus [34] = species: Gallus gallus; assay: Anticoccidial activity (percent reduction in oocyst production) against Eimeria brunetti in chickens at 25 ppm; Range = 50-79 %; assay type: functional; set-up: scale not given: the % may be the effect or the level left
Gallus gallus [35] = species: Gallus gallus; assay: Half-life in the chicken; assay type: functional, organism-based

cGMP-dependent protein kinase, sequence (Q8MMZ8 whole entry): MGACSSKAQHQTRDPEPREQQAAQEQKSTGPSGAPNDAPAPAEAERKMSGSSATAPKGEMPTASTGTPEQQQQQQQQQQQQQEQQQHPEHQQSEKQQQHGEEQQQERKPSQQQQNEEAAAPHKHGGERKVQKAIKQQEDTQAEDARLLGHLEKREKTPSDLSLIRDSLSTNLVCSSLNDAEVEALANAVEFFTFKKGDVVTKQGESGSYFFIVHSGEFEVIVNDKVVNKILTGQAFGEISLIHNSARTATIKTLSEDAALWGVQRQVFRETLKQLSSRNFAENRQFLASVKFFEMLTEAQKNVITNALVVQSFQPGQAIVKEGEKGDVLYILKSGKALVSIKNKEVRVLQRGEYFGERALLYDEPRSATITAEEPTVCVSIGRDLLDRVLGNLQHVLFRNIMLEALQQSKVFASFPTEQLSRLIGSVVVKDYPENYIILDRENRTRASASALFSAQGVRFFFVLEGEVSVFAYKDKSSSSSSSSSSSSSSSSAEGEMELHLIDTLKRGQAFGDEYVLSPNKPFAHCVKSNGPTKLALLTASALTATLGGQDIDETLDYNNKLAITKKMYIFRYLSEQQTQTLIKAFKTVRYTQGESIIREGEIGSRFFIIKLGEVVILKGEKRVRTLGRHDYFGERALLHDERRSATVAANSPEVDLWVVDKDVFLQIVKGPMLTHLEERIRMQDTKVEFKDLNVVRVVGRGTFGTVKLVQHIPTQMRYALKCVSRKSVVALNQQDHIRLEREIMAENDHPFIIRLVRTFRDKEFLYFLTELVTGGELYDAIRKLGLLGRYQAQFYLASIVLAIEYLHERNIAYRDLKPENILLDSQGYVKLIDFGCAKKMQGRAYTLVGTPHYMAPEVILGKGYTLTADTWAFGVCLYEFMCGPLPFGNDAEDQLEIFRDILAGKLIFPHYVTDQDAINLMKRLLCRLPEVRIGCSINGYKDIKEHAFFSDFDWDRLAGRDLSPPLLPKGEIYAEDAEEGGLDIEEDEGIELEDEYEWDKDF

In the case of CN1CCC(c2[nH]c(-c3ccc(F)cc3)c(-c3ccncc3)c2Cl)CC1, the Activity (Eimeria acervulina) is reported as <50% and the IC50 [1] is reported as 1.02 nM.

For CN1CCC(c2cc(-c3ccncc3)c(-c3ccc(F)c(F)c3)[nH]2)CC1, the Activity (Eimeria tenella) was “>=80%”, the Activity (Eimeria acervulina) was <50% and the IC50 [1] was 2 nM.

For CCN1CCC(c2cc(-c3ccncc3)c(-c3ccc(F)cc3)[nH]2)CC1, the Activity (Gallus gallus [2]) was <79%, the Activity (Gallus gallus [3]) was <79% and the Activity (Eimeria tenella) was “>=80%”. The Activity (Gallus gallus [4]) was <79%, the Activity (Gallus gallus [5]) was <79% and the Activity (Eimeria acervulina) was “>=80%”. For the same compound, the Activity (Gallus gallus [6]) was <79%, the Activity (Gallus gallus [7]) was <79% and the IC50 [1] was 0.28 nM. The Activity (Gallus gallus [8]) was “>=80%”, the Activity (Gallus gallus [9]) was “>=80%” and the Activity (Gallus gallus [10]) was “>=80%”. The Activity (Gallus gallus [11]) was “>=80%”, the Activity (Gallus gallus [12]) was “>=80%” and the Activity (Gallus gallus [13]) was “>=80%”. The Activity (Gallus gallus [14]) was “>=80%”, the Activity (Gallus gallus [15]) was “>=80%” and the Activity (Gallus gallus [16]) was “>=80%”. For the same compound, the Activity (Gallus gallus [17]) was “>=80%”, the Activity (Gallus gallus [18]) was “>=80%” and the Activity (Gallus gallus [19]) was “>=80%”. The Activity (Gallus gallus [20]) was “>=80%”, the Activity (Gallus gallus [21]) was “>=80%” and the Activity (Gallus gallus [22]) was “>=80%”. For the same compound, the Activity (Gallus gallus [23]) was “>=80%”, the Activity (Gallus gallus [24]) was “>=80%” and the Activity (Gallus gallus [25]) was “>=80%”. The Activity (Gallus gallus [26]) was “>=80%”, the Activity (Gallus gallus [27]) was “>=80%” and the Activity (Gallus gallus [28]) was “>=80%”. The Activity (Gallus gallus [29]) was “>=80%”, the Activity (Gallus gallus [30]) was “>=80%” and the Activity (Gallus gallus [31]) was “>=80%”. For the same compound, the bioavailability (Gallus gallus [32]) was 84%, the Activity (Gallus gallus [33]) was <79% and the Activity (Gallus gallus [34]) was <79%. For the same compound, the T1/2 (Gallus gallus [35]) was 1.2 h.

CN1CCC(c2cc(-c3ccncc3)c(-c3ccc(F)cc3)s2)CC1 was tested, and the Activity (Eimeria tenella) was “>=80%”, the Activity (Eimeria acervulina) was “>=80%” and the IC50 [1] was 4.2 nM.

CN1CCC(c2cc(-c3ccncc3)c(-c3ccc(F)c(Cl)c3)[nH]2)CC1 was tested, and the Activity (Eimeria tenella) was “>=80%” and the IC50 [1] was 0.44 nM.

In the case of NCCCN1CCC(c2cc(-c3ccncc3)c(-c3ccc(F)cc3)[nH]2)CC1, the Activity (Eimeria tenella) is reported as <50%, the Activity (Eimeria acervulina) is reported as <50% and the IC50 [1] is reported as 0.046 nM.

CN1CCC(c2cc(-c3ccc(F)cc3)c(-c3ccc(F)cc3)[nH]2)CC1 was tested, and the Activity (Eimeria tenella) was <50%, the Activity (Eimeria acervulina) was <50% and the IC50 [1] was 15.6 nM.

CN1CCC(c2cc(-c3ccncc3)c(-c3ccco3)[nH]2)CC1 was tested, and the Activity (Eimeria tenella) was <50%, the Activity (Eimeria acervulina) was <50% and the IC50 [1] was 11.1 nM.

In the case of CN1CCC(c2cc(-c3ccncc3)c(-c3ccc(C(F)(F)F)cc3)[nH]2)CC1, the Activity (Eimeria tenella) is reported as <50%, the Activity (Eimeria acervulina) is reported as <50% and the IC50 [1] is reported as 55 nM.

CN1CCC(c2[nH]c(-c3ccc(F)cc3)c(-c3ccncc3)c2Br)CC1 was tested, and the Activity (Eimeria tenella) was <50%, the Activity (Eimeria acervulina) was <50% and the IC50 [1] was 1.2 nM.

For Cc1cc(-c2cc(C3CCN(C)CC3)[nH]c2-c2ccc(F)cc2)on1, the Activity (Eimeria tenella) was <50%, the Activity (Eimeria acervulina) was <50% and the IC50 [1] was > 1000 nM.

OCCCN1CCC(c2cc(-c3ccncc3)c(-c3ccc(F)cc3)[nH]2)CC1 was tested, and the Activity (Eimeria acervulina) was “>=80%” and the IC50 [1] was 0.53 nM.

For CN1CCC(c2cc(-c3ccncc3)c(-c3ccoc3)[nH]2)CC1, the Activity (Eimeria tenella) was <50%, the Activity (Eimeria acervulina) was <50% and the IC50 [1] was 26.3 nM.

CN1CCC(c2cc(-c3ccncc3)c(-c3ccc(Cl)cc3)[nH]2)CC1 was tested, and the Activity (Eimeria tenella) was <50%, the Activity (Eimeria acervulina) was “>=80%” and the IC50 [1] was 1 nM.

For NCCN1CCC(c2cc(-c3ccncc3)c(-c3ccc(F)cc3)[nH]2)CC1, the Activity (Eimeria tenella) was <50%, the Activity (Eimeria acervulina) was <50% and the IC50 [1] was 0.28 nM.

In the case of CN1CCC1CN1CCC(c2cc(-c3ccncc3)c(-c3ccc(F)cc3)[nH]2)CC1 (stereo unspecified), the Activity (Eimeria tenella) is reported as “>=80%”, the Activity (Eimeria acervulina) is reported as “>=80%” and the IC50 [1] is reported as 0.28 nM.

CN1CCC(c2cc(-c3ccccn3)c(-c3ccc(F)cc3)[nH]2)CC1 was tested, and the Activity (Eimeria tenella) was <50%, the Activity (Eimeria acervulina) was <50% and the IC50 [1] was 23.6 nM.

CN1CCC(c2nc(-c3ccc(F)cc3)c(-c3ccncc3)o2)CC1 was tested, and the Activity (Eimeria tenella) was “>=80%”, the Activity (Eimeria acervulina) was “>=80%” and the IC50 [1] was 0.97 nM.

With CN1CCC(c2cc(-c3ccncc3)c(-c3ccc(OC(F)(F)F)cc3)[nH]2)CC1 the Activity (Eimeria tenella) was “>=80%”, the Activity (Eimeria acervulina) was <50% and the IC50 [1] was 46 nM.

CN1CCC(c2cc(-c3ccncc3)c(-c3ccc(F)c(Br)c3)[nH]2)CC1 was tested, and the Activity (Eimeria tenella) was <50%, the Activity (Eimeria acervulina) was <50% and the IC50 [1] was 0.15 nM.
